# Results of several laboratories.
# BCHE: Cholinesterase (BCHE, Equus caballus, UniProt P81908)
# C3AR1: C3a anaphylatoxin chemotactic receptor (C3AR1, Homo sapiens, UniProt Q16581)
Compound,target,assay,quantity,result
O=C(O)C(/C=C/c1ccc(Cl)cc1)=N\Nc1nc(-c2ccccc2)cs1,BCHE,"enzyme activity, inhibitor",IC50,2.03 µM
COc1cc2c(cc1OC)CN(CCc1ccc(NC(=O)c3cccc4c(=O)c5cccc(OC)c5[nH]c34)cc1)CC2,"D(1A) dopamine receptor (DRD1, Homo sapiens, UniProt P21728)",cell-free assay,Ki,> 10 µM
COc1ccc(-c2csc(N/N=C(/C=C/c3c(Cl)cccc3Cl)C(=O)O)n2)cc1,BCHE,"enzyme activity, inhibitor",IC50,5.01 µM
O=C(N1CCC2(CC1)C[C@@H](CN1CCCCS1(=O)=O)CCO2)C1(c2ccccc2)CCCC1,"DHX58 (Homo sapiens, UniProt Q96C10)","ATPase activity, inhibitor",IC50,> 50 µM
COc1cc(CCC(=O)N2CCC(Cc3ccccc3)CC2)ccc1OC(=O)N(C)C,BCHE,"enzyme activity, inhibitor, Ellman",IC50,1.3 µM
CC(C)C[C@H](NC(=O)[C@@H](N)[C@@H](C)O)C(=O)N[C@@H](CCC(N)=O)C(=O)N1CCC[C@H]1C(=O)N1CCC[C@H]1C(=O)N[C@@H](C)C(=O)N[C@@H](CO)C(=O)N[C@@H](CO)C(=O)N[C@@H](CCCNC(=N)N)C(=O)N[C@H](CCCNC(=N)N)C(=O)N[C@@H](CCCNC(=N)N)C(=O)N[C@@H](Cc1c[nH]cn1)C(=O)N[C@@H](Cc1ccccc1)C(=O)N[C@@H](Cc1c[nH]cn1)C(=O)N[C@@H](Cc1c[nH]cn1)C(=O)N[C@@H](C)C(=O)N[C@@H](CC(C)C)C(=O)N1CCC[C@H]1C(=O)N1CCC[C@H]1C(=O)NCC(=O)N[C@@H](CCCNC(=N)N)C(=O)O,C3AR1,"β-arrestin recruitment, agonist",EC50,0.097 µM
CCOc1ccc(/C=C/C(=O)N2CCCC(NC(=O)OC(C)(C)C)C2)cc1OC (stereo not shown),BCHE,"enzyme activity, inhibitor, Ellman",IC50,13.5 µM
CCN(C)C(=O)Oc1ccc(/C=C/C(=O)NC2CCN(Cc3ccccc3)CC2)cc1,BCHE,"enzyme activity, inhibitor, Ellman",IC50,16.3 µM
CC(C)(C)OC(=O)NC1CCCN(C(=O)/C=C/c2ccc(Cl)cc2)C1 (stereo not shown),BCHE,"enzyme activity, inhibitor, Ellman",IC50,> 50 µM
CC(C)C[C@H](NC(=O)[C@@H](N)[C@@H](C)O)C(=O)N[C@@H](CCC(N)=O)C(=O)N1CCC[C@H]1C(=O)N1CCC[C@H]1C(=O)N[C@@H](C)C(=O)N[C@@H](CO)C(=O)N[C@@H](CO)C(=O)N[C@@H](CCCNC(=N)N)C(=O)N[C@H](CCCNC(=N)N)C(=O)N[C@@H](CCCNC(=N)N)C(=O)N[C@@H](Cc1c[nH]cn1)C(=O)N[C@@H](Cc1ccccc1)C(=O)N[C@@H](Cc1c[nH]cn1)C(=O)N[C@@H](Cc1c[nH]cn1)C(=O)N[C@@H](C)C(=O)N[C@@H](CC(C)C)C(=O)N1CCC[C@H]1C(=O)N1CCC[C@H]1C(=O)N[C@@H](C)C(=O)N[C@@H](CCCCNC(=N)N)C(=O)O,C3AR1,"G protein activation, agonist, BRET",EC50,0.259 µM
